# Results as given in article PMC4715766 (ACS Chemical Biology, 2015).
# How the values were obtained:
# DYNC1H1 = DYNC1H1 (Homo sapiens, UniProt Q14204); assay: DYNC1H1 ATPase assay; type: biochemical
# Summary of the method: (§1)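 Purified N-terminally SBP- and SNAP-tagged full-length human heavy chains; hydrolysis of γ-32P ATP measured at 37 °C under conditions kept linear from enzyme reaction curves. Single-dose screens used 50 μM in both assays (about 25 nM γ-32P ATP, duplicates), or 50 μM for DYNC1H1 and 15 μM for DYNC2H1 (two experiments). IC50 calculated from dose-response curves run in triplicate.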
# [1] = test system: NIH-3T3 cell-derived line; assay: Ciliogenesis assay; type: cell-based, murine; conditions: 30 μM; 24 h
# Summary of the method: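 NIH-3T3-derived cells were exposed to the test compound at 30 μM for 24 h, then fixed and immunostained for ARL13B. Primary cilium length was taken as the mean number of ARL13B-positive pixels per cell over at least 6 fields of view, about 800 cells per condition, reported ± s.e.m.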
# DYNC2H1 = DYNC2H1 (Homo sapiens, UniProt Q8NCM8); assay: DYNC2H1 ATPase assay; type: biochemical
# Summary of the method: as §1
# Hh signaling = Hh signaling assay; type: cell-based, murine; conditions: ShhN-conditioned medium and compound for 30 h
# IMCD3 cells = assay: Real-time imaging of mNeonGreen-IFT88 movement; type: cell-based, murine; conditions: 15 μM
# Summary of the method: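 Live IMCD3 cells expressing mNeonGreen-IFT88 were given 15 μM test compound or DMSO for 3 min and imaged in real time. Foci were tracked and classed as anterograde, retrograde or immobile, and their mean velocity and frequency were quantified from at least seven cilia across three independent experiments (± s.e.m.; P < 0.05 or 0.01).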
# DYNC1H1, sequence (Q14204 whole entry): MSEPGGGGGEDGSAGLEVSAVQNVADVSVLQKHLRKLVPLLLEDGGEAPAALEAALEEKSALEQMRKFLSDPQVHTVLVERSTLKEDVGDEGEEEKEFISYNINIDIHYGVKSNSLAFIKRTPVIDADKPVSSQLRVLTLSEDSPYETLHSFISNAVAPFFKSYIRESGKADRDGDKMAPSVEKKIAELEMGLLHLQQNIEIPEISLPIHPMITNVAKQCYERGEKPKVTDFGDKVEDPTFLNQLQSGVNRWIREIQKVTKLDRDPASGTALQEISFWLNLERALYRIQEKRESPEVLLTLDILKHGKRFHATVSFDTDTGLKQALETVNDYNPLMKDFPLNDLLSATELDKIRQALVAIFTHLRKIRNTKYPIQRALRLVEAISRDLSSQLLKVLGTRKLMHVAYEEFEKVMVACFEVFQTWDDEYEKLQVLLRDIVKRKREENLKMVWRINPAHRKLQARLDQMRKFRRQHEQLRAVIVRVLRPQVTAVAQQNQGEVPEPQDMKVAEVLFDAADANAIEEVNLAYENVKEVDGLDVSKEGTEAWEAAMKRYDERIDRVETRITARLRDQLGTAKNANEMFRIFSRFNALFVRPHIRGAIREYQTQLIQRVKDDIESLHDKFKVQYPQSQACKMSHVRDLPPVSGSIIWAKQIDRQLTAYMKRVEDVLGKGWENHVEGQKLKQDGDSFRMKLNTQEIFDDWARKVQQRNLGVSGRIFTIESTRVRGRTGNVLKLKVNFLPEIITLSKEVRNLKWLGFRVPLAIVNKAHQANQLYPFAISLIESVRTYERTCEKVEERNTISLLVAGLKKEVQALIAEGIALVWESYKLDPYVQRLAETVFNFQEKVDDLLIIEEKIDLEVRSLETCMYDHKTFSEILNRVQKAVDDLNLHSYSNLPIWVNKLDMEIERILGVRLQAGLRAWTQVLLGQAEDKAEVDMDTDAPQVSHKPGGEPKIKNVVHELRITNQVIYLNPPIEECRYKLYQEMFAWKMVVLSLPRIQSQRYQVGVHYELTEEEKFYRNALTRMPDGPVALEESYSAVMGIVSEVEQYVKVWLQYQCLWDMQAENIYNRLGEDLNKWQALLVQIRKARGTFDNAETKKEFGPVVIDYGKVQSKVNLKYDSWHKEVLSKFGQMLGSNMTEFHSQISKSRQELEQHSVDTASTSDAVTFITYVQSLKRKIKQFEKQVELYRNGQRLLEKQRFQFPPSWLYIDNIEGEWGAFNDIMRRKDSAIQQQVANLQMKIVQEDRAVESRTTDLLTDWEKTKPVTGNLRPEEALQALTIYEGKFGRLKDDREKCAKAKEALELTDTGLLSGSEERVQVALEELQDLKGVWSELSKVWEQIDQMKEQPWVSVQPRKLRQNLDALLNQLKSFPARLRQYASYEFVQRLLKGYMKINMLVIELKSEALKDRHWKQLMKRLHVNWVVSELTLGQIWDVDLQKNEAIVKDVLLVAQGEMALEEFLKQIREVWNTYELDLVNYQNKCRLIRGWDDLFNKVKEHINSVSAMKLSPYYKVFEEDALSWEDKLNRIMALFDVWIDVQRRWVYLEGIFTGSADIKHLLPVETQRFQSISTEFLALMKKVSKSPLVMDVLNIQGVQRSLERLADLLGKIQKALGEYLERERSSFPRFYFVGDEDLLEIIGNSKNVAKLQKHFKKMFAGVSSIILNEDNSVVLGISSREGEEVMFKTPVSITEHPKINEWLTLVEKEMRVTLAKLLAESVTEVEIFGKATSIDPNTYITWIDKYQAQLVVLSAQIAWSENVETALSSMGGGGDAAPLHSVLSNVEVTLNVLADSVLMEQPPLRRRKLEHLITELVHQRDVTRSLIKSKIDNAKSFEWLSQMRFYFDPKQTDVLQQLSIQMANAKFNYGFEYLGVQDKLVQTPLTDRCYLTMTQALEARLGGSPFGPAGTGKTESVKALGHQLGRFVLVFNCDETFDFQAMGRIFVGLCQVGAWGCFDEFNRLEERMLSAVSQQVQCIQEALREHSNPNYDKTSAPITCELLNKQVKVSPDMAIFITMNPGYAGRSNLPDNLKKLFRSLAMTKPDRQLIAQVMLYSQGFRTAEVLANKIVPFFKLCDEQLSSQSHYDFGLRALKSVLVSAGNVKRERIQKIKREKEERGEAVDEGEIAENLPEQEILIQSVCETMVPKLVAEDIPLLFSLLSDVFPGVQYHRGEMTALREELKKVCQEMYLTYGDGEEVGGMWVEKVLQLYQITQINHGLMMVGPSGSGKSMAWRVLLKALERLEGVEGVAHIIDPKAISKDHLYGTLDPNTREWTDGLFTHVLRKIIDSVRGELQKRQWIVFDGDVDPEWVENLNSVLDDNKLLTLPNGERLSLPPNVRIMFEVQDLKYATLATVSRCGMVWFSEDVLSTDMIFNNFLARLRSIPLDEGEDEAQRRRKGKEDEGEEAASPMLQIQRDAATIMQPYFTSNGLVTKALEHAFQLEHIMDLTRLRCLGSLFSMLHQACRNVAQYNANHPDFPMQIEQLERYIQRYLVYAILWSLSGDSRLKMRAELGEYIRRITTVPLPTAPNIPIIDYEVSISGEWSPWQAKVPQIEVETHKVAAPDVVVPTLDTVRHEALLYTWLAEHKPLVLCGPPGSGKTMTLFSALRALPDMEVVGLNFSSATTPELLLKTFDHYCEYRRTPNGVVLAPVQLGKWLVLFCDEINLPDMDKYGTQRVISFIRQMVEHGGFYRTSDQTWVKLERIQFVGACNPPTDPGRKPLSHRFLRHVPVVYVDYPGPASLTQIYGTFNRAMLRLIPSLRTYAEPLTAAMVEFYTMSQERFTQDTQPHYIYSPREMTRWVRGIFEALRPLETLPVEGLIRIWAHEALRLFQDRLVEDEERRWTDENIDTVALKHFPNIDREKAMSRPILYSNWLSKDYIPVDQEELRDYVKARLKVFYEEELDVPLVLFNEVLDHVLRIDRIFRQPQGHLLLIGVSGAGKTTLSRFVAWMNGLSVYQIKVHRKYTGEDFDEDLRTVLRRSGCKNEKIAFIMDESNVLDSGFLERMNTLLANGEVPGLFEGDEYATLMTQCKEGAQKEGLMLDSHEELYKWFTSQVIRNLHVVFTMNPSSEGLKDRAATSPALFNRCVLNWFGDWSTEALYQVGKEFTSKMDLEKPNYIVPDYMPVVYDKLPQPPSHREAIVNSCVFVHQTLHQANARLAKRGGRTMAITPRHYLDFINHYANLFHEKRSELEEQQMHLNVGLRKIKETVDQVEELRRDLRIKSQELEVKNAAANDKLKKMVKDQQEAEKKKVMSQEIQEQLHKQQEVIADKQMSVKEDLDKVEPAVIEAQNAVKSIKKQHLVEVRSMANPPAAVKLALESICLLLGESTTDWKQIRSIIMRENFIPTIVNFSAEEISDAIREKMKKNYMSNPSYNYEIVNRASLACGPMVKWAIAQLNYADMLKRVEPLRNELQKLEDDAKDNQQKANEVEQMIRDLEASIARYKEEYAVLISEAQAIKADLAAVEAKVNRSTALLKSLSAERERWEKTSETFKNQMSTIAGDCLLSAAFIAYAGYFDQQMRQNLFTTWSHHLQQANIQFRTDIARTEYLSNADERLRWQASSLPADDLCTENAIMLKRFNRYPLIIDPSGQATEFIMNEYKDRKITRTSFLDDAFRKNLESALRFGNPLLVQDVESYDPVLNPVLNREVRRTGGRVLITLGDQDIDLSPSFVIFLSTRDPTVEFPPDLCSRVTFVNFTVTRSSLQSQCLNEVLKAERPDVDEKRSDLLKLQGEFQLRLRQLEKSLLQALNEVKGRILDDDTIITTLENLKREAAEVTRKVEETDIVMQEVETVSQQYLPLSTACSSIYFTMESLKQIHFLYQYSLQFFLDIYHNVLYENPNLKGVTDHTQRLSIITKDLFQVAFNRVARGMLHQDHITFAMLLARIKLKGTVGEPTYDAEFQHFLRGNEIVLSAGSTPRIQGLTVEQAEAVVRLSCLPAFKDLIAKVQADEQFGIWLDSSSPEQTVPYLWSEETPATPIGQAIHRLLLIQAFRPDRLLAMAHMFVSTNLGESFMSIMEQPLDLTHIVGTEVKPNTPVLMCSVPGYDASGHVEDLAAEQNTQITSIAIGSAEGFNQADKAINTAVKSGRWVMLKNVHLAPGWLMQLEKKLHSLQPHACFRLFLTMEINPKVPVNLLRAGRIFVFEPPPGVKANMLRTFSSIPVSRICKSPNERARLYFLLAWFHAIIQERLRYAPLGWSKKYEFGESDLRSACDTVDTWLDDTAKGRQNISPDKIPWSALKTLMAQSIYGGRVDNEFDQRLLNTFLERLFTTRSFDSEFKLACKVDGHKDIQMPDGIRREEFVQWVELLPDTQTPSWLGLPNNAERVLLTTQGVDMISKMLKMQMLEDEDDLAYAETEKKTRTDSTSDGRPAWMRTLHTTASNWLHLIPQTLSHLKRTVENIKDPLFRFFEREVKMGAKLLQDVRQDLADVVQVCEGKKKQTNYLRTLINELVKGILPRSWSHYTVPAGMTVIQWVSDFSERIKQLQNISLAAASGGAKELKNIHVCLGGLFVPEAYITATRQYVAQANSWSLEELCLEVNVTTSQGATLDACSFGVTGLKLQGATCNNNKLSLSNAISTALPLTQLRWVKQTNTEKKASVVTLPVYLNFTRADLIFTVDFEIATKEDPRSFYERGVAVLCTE
IC50 (DYNC1H1),IC50 (DYNC2H1),Compound,inhibition of ciliogenesis / primary cilium length [1],inhibition of Hh signaling (Hh signaling),time to disruption of ciliary transport (IMCD3 cells)
130 µM,21 µM,CC(C)Oc1ccc2c(c1)NC(=C(C#N)C(=O)c1ccc(Cl)cc1Cl)NC2=O [analog 18],Inhibition of ciliogenesis,Dose-dependent inhibition of Hh signaling,–
–,–,Cc1ccc(COc2ccc3c(c2)NC(=C(C#N)C(=O)c2ccc(Cl)cc2Cl)NC3=O)cc1 [analog 37],–,–,≤ 3 min
